The text below walks through data of ChEMBL document CHEMBL5154772, “Biological Investigation of a Water-Soluble Isoginkgetin-Phosphate Analogue, Targeting the Spliceosome with In Vivo Antitumor Activity” (J Med Chem, 2022).

Molecules are shown by their SMILES. The source made the active and inactive calls. The calls are words filed in the database; no cut-off is given here.

Data set [1] can be described thus: Toxicity in C57BL/6 mouse assessed as change in liver weight at 50 mg/kg, ip administered as single dose and measured after 15 days (reference value: 1.2 to 1.3 g). The format is organism-based. The note with it: in vivo, 360 h, time 15 day. Summed up:
(§1)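 Female C57BL/6 mice given one IP injection of 100 µL, at 50, 100, 250 or 500 mg/kg in sterile PBS, two mice per dose; PBS-injected controls. Behaviour checked right after and at 30 min. Body weight recorded every 2–3 days for 15 days, then liver, spleen and kidneys weighed.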

A short description of data set [2]: Toxicity in C57BL/6 mouse assessed as change in liver weight at 500 mg/kg, ip administered as single dose and measured after 15 days (reference value: 1.2 to 1.3 g). In kind it is organism-based. The note with it: in vivo, 360 h, time 15 day. Summed up:
as §1

Data set [3] in a line: Antitumour activity against mouse wild type MCA-205 cells implanted in C57BL/6 mouse assessed as tumor size by measuring cell killing pretreatment at 2.5 mg/kg, iv administered starting from day 7 post inoculation at five days interval upto 17 days relative to control. The format is functional. The settings on record: time <= 17 day. The method in brief:
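Female C57BL/6 mice (6 weeks old) given subcutaneous MCA205 WT fibrosarcoma in the right flank. 2.5 mg/kg given intravenously on days 7, 12 and 17 after inoculation; untreated controls. Tumour area recorded every 3–4 days until ethical endpoints, then tumour size at killing. Groups compared by one-way ANOVA.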

Data set [4] deals with HUVEC. The experiment in a line: Antiproliferative activity against human HUVEC cells assessed as decrease in cell viability at 10 uM measured after 72 hrs by MTT based colorimetric assay. In kind it is functional.
A short description of data set [5]: Metabolic stability in mouse liver microsomes assessed as parent compound remaining incubated for 45 mins in presence of NADPH by HPLC-MS/MS analysis. The format is ADME, Microsome. The note with it: read-out: Stability. The method in brief: (§2)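 Incubation with mouse or human liver microsomes for 45 min, with or without NADPH. Remaining parent compound was quantified over time by HPLC-MS/MS and expressed as % remaining; intrinsic clearance is given in μL/min/mg protein.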

Data set [6] is described as follows: Metabolic stability in mouse liver microsomes assessed as parent compound remaining incubated for 45 mins in absence of NADPH by HPLC-MS/MS analysis. The format is ADME, Microsome. The note with it: read-out: Stability. Summed up: as §2
A short description of data set [7]: Metabolic stability in human liver microsomes assessed as parent compound remaining incubated for 45 mins in absence of NADPH by HPLC-MS/MS analysis. The settings on record: read-out: Stability. The format is ADME, Microsome. Summed up: as §2
Data set [8] is described as follows: Plasma protein binding in human assessed as unbound fraction at 2 uM by rapid equilibrium dialysis based LC-MS/MS analysis. In kind it is ADME, cell-free. The method in brief: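 Binding was measured at 2 μM in triplicate by rapid equilibrium dialysis (8K MWCO). Quantification was by UPLC-MS/MS on a phenyl column in positive ESI MRM mode (m/z 727>567), with an ammonium formate pH 5 / 1,5-DMHA mobile phase at 50 °C. Both unbound fraction (fu) and % bound are reported.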

Data set [9] has as its target cGMP-inhibited 3',5'-cyclic phosphodiesterase 3A (Homo sapiens) (UniProt Q14432). The experiment in a line: Inhibition of PDE3A (unknown origin) at 10 uM. Summed up: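 Single-concentration safety screen at 10 μM across a 47-target panel. GPCRs were run in antagonist mode and enzymes in inhibitor mode.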
Data set [10] can be described thus: Cmax in C57BL/6J mouse at 9.103 mg/kg, ip administered as single dose measured up to 24 hrs. In kind it is ADME, organism-based. The settings on record: in vivo. Details: time < 24 hrs, dose 9.103 mg/kg, route ip. The method in brief:
(§3)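 Single intraperitoneal dose in male C57BL/6J mice (12 per route). Tail-vein blood was collected under sodium heparin for plasma, with 3 mice sampled at each pair of times: 0.083/2, 0.25/4, 0.5/8 and 1/24 h. F denotes bioavailability.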

Data set [11] in a line: Cmax in C57BL/6J mouse at 0.711 mg/kg, iv administered as single dose measured up to 24 hrs. In kind it is ADME, organism-based. Details: time < 24 hrs, dose 0.711 mg/kg, route iv. The settings on record: in vivo. The method in brief: (§4)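 Single intravenous dose. Mice were male C57BL/6J, 12 per route; tail-vein blood was collected under sodium heparin, with 3 mice sampled at each pair of times (0.083/2, 0.25/4, 0.5/8, 1/24 h). Dogs were male beagles (n=3); jugular blood was collected under K2 EDTA predose and at 0.083, 0.25, 0.5, 1, 2, 4, 6, 8 and 24 h. Plasma was prepared from the samples.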

The nature of data set [12]: Tmax in C57BL/6J mouse at 9.103 mg/kg, ip administered as single dose measured up to 24 hrs. In kind it is ADME, organism-based. The note with it: in vivo. The method in brief:
as §3

Data set [13] in a line: Tmax in Beagle dog at 26.76 mg/kg, iv administered as single dose measured up to 24 hrs. The format is ADME, organism-based, Canis lupus familiaris. The note with it: in vivo. The method in brief: as §4
The nature of data set [14]: Half life in Beagle dog at 26.76 mg/kg, iv administered as single dose measured up to 24 hrs. The format is ADME, organism-based, Canis lupus familiaris. The note with it: in vivo. The method in brief:
as §4

Data set [15] is described as follows: Total clearance in C57BL/6J mouse at 9.103 mg/kg, ip administered as single dose measured up to 24 hrs. In kind it is ADME, organism-based. The note with it: in vivo. The method in brief: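 Male C57BL/6J mice, single IP dose. Tail-vein blood into sodium heparin for plasma. Twelve mice per route, three per pair of time points: 0.083 and 2 h, 0.25 and 4 h, 0.5 and 8 h, 1 and 24 h. Parameters derived from plasma concentration–time data.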

A short description of data set [16]: Total clearance in C57BL/6J mouse at 0.711 mg/kg, iv administered as single dose measured up to 24 hrs. In kind it is ADME, organism-based. The note with it: in vivo. The method in brief:
as §4

Data set [17] is described as follows: AUC(0 to t) in C57BL/6J mouse at 9.103 mg/kg, ip administered as single dose measured up to 24 hrs. The format is ADME, organism-based. Details: time < 24 hrs, dose 9.103 mg/kg, route ip. The note with it: in vivo. The method in brief: as §3
Data set [18] can be described thus: AUC(0 to t) in C57BL/6J mouse at 0.711 mg/kg, iv administered as single dose measured up to 24 hrs. In kind it is ADME, organism-based. Details: dose 0.711 mg/kg, time < 24 hrs, route iv. The note with it: in vivo. Summed up:
as §4

Data set [19] is described as follows: AUCextra in C57BL/6J mouse at 0.711 mg/kg, iv administered as single dose measured up to 24 hrs. The format is ADME, organism-based. The settings on record: in vivo. Summed up:
as §4

Data set [20] in a line: Toxicity in C57BL/6 mouse assessed as change in kidney weight at 250 mg/kg, ip administered as single dose and measured after 15 days (reference value: 0.3 g). In kind it is organism-based. The settings on record: in vivo, 360 h, time 15 day. Summed up:
as §1

Data set [21] is described as follows: Toxicity in C57BL/6 mouse assessed as change in kidney weight at 500 mg/kg, ip administered as single dose and measured after 15 days (reference value: 0.3 g). In kind it is organism-based. The settings on record: in vivo, 360 h, time 15 day. Summed up: as §1
Data set [22] concerns MCA-205. The experiment in a line: Antitumour activity against mouse wild type MCA-205 cells implanted in C57BL/6 mouse assessed as decrease in tumour growth at 5 mg/kg,IT administered starting from day 7 post inoculation and thrice a week for 2 weeks. In kind it is functional, organism-based. The method in brief:
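MCA205 WT fibrosarcoma cells were inoculated subcutaneously into the right flank of female C57BL/6 mice. Dosing was 5 mg/kg intratumoral, three times per week for two weeks, starting day 7 post-inoculation; controls were untreated. Tumor area was recorded every 3–4 days, and tumor size was measured at killing. Analysis was by one-way ANOVA.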

Data set [23] is described as follows: Antitumour activity against mouse wild type MCA-205 cells implanted in C57BL/6 mouse assessed as tumor size by measuring cell killing at 5 mg/kg, IT administered starting from day 7 post inoculation and thrice a week for 2 weeks. The format is functional. The method in brief:
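Female C57BL/6 mice (6 weeks old) given subcutaneous MCA205 WT fibrosarcoma in the right flank. From day 7 after inoculation, 5 mg/kg given intratumorally three times per week for two weeks; untreated controls. Tumour area recorded every 3–4 days until ethical endpoints, then tumour size at killing. Groups compared by one-way ANOVA.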

Data set [24] in a line: Toxicity in C57BL/6 mouse assessed as behavioral changes at 50 to 500 mg/kg, ip and measured upto 30 mins post administration. The format is organism-based. The settings on record: in vivo, 0.5 h, dose 50-500 mg/kg. Summed up:
as §1

Sequence of cGMP-inhibited 3',5'-cyclic phosphodiesterase 3A (Homo sapiens) (Q14432 whole entry): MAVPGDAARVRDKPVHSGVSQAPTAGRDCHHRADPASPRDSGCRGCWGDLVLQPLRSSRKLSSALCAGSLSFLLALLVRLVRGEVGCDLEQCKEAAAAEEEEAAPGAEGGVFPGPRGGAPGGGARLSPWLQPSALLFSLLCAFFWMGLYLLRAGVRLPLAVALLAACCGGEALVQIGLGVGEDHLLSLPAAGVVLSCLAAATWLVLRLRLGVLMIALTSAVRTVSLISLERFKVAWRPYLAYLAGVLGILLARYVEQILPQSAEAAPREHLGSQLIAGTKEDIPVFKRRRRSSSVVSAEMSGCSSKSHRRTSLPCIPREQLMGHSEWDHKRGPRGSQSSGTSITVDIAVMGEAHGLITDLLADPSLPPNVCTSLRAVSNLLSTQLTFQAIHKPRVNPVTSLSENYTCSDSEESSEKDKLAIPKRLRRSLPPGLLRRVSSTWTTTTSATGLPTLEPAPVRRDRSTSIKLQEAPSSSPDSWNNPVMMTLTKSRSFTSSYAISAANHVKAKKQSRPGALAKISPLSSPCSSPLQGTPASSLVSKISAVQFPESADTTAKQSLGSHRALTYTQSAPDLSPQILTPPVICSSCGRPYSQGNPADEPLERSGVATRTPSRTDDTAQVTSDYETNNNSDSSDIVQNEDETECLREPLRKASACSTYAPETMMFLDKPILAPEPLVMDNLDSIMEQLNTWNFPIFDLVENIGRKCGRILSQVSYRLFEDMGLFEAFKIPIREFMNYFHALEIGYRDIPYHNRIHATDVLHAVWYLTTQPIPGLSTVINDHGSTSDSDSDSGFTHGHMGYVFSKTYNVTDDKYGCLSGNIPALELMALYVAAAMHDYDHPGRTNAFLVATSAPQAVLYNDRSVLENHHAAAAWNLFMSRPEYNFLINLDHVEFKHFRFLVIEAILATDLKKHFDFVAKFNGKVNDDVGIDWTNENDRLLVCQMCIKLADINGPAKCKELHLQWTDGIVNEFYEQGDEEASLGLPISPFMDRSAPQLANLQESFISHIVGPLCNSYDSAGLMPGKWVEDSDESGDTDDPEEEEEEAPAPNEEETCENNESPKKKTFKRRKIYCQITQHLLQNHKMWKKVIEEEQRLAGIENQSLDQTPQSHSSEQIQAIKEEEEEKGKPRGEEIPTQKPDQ

Turning to `COc1ccc(-c2cc(=O)c3c(O)cc(OP(=O)([O-])[O-])c(-c4cc(-c5cc(=O)c6c(O)cc(OP(=O)([O-])[O-])cc6o5)ccc4OC)c3o2)cc1.[Na+].[Na+].[Na+].[Na+]`, the Activity in data set [1] stood at 1 g; in data set [2] it was 1 g; in data set [3], 40%; in data set [4], 25%; in data set [20] it was 0.1 g; in [21], 0.2 g. Also, the Activity in data set [23] is listed as 50%; in [24], “Non-Toxic”. Also, the remaining at 0.75 h in data set [5] was 82.3%; in data set [6], 72.4%; in data set [7], 64.7%. Further, the fraction unbound at 2 µM in data set [8] came to 0.02. The compound also yielded an inhibition in data set [9] of 84.8%. For the same compound, the Cmax stood at 2080 ng/mL in data set [10] and 323 ng/mL in data set [11]. For the same compound, the Tmax in [12] and in data set [13] was 5 min throughout. The compound further gave a half-life in [14] of 228 min. For the same compound, the apparent clearance (CL/F) in data set [15] worked out at 154 mL/min/kg. The clearance in data set [16] amounted to 133 mL/min/kg. The figures for the AUC(0-t) at 24 h in data set [17] and in [18] were 982 ng·h/mL and 88.8 ng·h/mL, respectively. The “%AUCextra” value in [19] came out at 15.2%. Besides, the outcome in data set [22] was Active.
